pIC50: −log10 of the molar value. Active and inactive are the calls of the source. No cut-off for these calls is given here.
Key:
[1] = biological target: T1, cAMP and cAMP-inhibited cGMP 3',5'-cyclic phosphodiesterase 10A (Mus musculus, UniProt Q8CA95); assay: Inhibition of mouse PDE10A assessed as inhibition of hydrolysis of [3H]cGMP to [3H]GMP after 20 mins by scintillation counting
T1 sequence (Q8CA95 whole entry): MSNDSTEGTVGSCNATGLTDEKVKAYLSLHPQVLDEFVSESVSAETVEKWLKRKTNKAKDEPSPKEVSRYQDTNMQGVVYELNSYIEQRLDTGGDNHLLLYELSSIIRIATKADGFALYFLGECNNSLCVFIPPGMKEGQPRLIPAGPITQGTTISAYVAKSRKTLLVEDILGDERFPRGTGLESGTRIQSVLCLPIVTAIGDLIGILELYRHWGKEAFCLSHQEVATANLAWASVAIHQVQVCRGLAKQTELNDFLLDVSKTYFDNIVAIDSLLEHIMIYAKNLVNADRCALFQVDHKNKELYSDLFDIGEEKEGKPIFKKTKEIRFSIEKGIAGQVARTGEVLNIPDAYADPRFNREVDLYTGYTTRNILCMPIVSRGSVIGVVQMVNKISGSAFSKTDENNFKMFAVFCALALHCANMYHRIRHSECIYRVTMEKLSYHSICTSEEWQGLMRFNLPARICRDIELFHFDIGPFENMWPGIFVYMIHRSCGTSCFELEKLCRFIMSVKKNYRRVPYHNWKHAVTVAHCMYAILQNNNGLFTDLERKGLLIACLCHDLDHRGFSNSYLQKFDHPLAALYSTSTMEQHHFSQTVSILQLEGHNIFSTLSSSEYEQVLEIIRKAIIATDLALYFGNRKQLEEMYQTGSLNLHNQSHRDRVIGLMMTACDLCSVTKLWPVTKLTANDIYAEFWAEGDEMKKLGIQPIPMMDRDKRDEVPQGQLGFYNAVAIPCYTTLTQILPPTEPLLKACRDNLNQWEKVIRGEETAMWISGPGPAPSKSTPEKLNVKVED
In short: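 Reaction was started with mouse PDE10 (25 ng/ml final) and run 20 min at 30 °C. Stopped with yttrium silicate SPA beads, scintillation counted 1–2 h later. IC50 from curve fitting.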

Mus musculus [2] = species: Mus musculus; assay: Selectivity ratio of IC50 for mouse PDE1A to IC50 for mouse PDE10A
In short: (§1)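 Reaction started by adding enzyme (mouse PDE10 at 25 ng/ml final); 20 min at 30 °C. Stopped with yttrium silicate SPA beads, scintillation read 1–2 h later. IC50s from curve fits; ratio of other-PDE IC50 to PDE10A IC50.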

Mus musculus [3] = assay: Behavioral effect in mouse assessed as reduction in conditioned avoidance response at 10 to 30 mg/kg, ip administered 20 mins prior testing; format: functional, organism-based
In short: (§2)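 Mice trained in a shuttle-box to avoid foot-shock after a conditional stimulus, until at least 25 avoidances in 30 trials. Dosing was ip in 30 mM H3PO4, 0.2% tween 80, 5% DMSO, 20 min before testing; controls got vehicle. Eight mice per group. Paired-sample t-test compared each animal with its vehicle-injected performance on the previous day.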

[4] = Cmax in rat at 9 mg/kg, po; format: ADME, organism-based; parameters: dose 9 mg/kg, route oral; settings: in vivo
In short: (§3)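 Rat pharmacokinetics, dosed iv at 4 mg/kg and po at 9 mg/kg.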

Mus musculus [5] = species: Mus musculus; assay: Selectivity ratio of IC50 for mouse PDE2A to IC50 for mouse PDE10A; in short: as §1
Mus musculus [6] = species: Mus musculus; assay: Selectivity ratio of IC50 for mouse PDE11A to IC50 for mouse PDE10A; in short: as §1
[7] = Volume of distribution at steady state in rat at 4 mg/kg, iv; format: ADME, organism-based; parameters: dose 4 mg/kg, route intravenous; settings: in vivo, read-out: Vdss; in short: as §3
Mus musculus [8] = assay: Antipsychotic activity in mouse assessed as inhibition of PCP-induced hyperlocomotion at 20 mg/kg, ip administered 20 mins prior testing; format: functional, organism-based; parameters: dose 20 mg/kg
In short: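 PCP-induced hyperlocomotion in mice: 20 mg/kg ip in 30 mM H3PO4, 0.2% tween 80, 5% DMSO, dosed 20 min before testing; PCP given ip 10 min before testing. Controls got vehicle. Normal activity range 500–1000. Eight mice per group; t-test for each interval.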

Mus musculus [9] = species: Mus musculus; assay: Selectivity ratio of IC50 for mouse PDE8A to IC50 for mouse PDE10A; in short: as §1
[10] = Tmax in rat at 9 mg/kg, po; format: ADME, organism-based; parameters: dose 9 mg/kg, route oral; settings: in vivo; in short: as §3
Mus musculus [11] = species: Mus musculus; assay: Selectivity ratio of IC50 for mouse PDE3A to IC50 for mouse PDE10A; in short: as §1
[12] = Clearance in rat at 4 mg/kg, iv; format: ADME, organism-based; parameters: dose 4 mg/kg, route intravenous; settings: in vivo; in short: as §3
Mus musculus [13] = assay: Behavioral effect in ip dosed mouse assessed as reduction in conditioned avoidance response compound administered 20 mins prior testing; format: functional, organism-based; in short: as §2
Mus musculus [14] = species: Mus musculus; assay: Selectivity ratio of IC50 for mouse PDE7A to IC50 for mouse PDE10A; in short: as §1
Mus musculus [15] = species: Mus musculus; assay: Selectivity ratio of IC50 for mouse PDE4A to IC50 for mouse PDE10A; in short: as §1
Mus musculus [16] = species: Mus musculus; assay: Selectivity ratio of IC50 for mouse PDE5A to IC50 for mouse PDE10A; in short: as §1
[17] = Half life in rat at 4 mg/kg, iv; format: ADME, organism-based; parameters: dose 4 mg/kg, route intravenous; settings: in vivo; in short: as §3
Mus musculus [18] = species: Mus musculus; assay: Selectivity ratio of IC50 for mouse PDE9A to IC50 for mouse PDE10A; in short: as §1
[19] = Oral bioavailability in rat at 9 mg/kg; format: ADME, organism-based; settings: in vivo; in short: as §3

Row | Compound | pIC50 [1] | also measured
1 | COc1cc(/C=N/N(C)C(=O)CSc2cc(C)nc3ccccc23)cc(OC)c1OC | 7.59 | 
2 | COc1cc(/C=N/NC(=O)CSc2ccncc2)cc(OC)c1OC | 6.26 | 
3 | COc1cc(Br)c(/C=N/NC(=O)CSc2cc(C)nc3ccccc23)cc1OC | 7.11 | 
4 | COc1cc(/C=N/NC(=O)CSc2ccc([N+](=O)[O-])c3ccccc23)cc(OC)c1OC | 7.00 | 
5 | COc1cc(/C=N/NC(=O)CSc2ccc3ccccc3n2)cc(OC)c1OC | 6.85 | 
6 | COc1cc(/C=N/NC(=O)CSc2cc(C)nc3ccccc23)cc(OC)c1C#N | 7.85 | 
7 | COc1ccc(/C=N/NC(=O)CNc2cc(C)nc3ccccc23)cc1OC | 5.10 | 
8 | COc1ccc(/C(C)=N/NC(=O)CSc2cc(C)nc3ccccc23)cc1OC | 6.74 | 
9 | COc1cc(/C=N/NC(=O)CSc2cc(C)nc3ccccc23)cc(C#N)c1OC | 7.96 | 
10 | COc1cc(/C=N/NC(=O)CSc2cccc3cccnc23)cc(OC)c1OC | 6.72 | 
11 | COc1cc(/C=N/NC(=O)CSc2ccc(OC(F)(F)F)cc2)cc(OC)c1OC | 6.07 | 
12 | COc1cc(/C=N/NC(=O)CN(C)c2cc(C)nc3ccccc23)cc(OC)c1OC | 6.44 | 
13 | COc1cc(/C=N/NC(=O)CSc2cc(C)nc3ccccc23)cc(OC)c1OC | 8.00 | 
14 | COc1ccccc1SCC(=O)N/N=C/c1cc(OC)c(OC)c(OC)c1 | 6.18 | 
15 | COc1cc(/C=N/NC(=O)CSc2ccncn2)cc(OC)c1OC | 5.97 | 
16 | COc1ccc2nc(C)cc(SCC(=O)N/N=C/c3cc(OC)c(OC)c(OC)c3)c2c1 | 8.10 | Ratio IC50 (Mus musculus [2]): > 110; Activity (Mus musculus [3]): Active; Cmax [4]: 539 ng/mL; Ratio IC50 (Mus musculus [5]): > 110; Ratio IC50 (Mus musculus [6]): > 110; Vd [7]: 17.4 L/kg; inhibition (Mus musculus [8]): Active; Ratio IC50 (Mus musculus [9]): > 110; Tmax [10]: 0.25 h; Ratio IC50 (Mus musculus [11]): > 110; clearance [12]: 55 mL/min/kg; Activity (Mus musculus [13]): Dose-dependent effect; Ratio IC50 (Mus musculus [14]): > 110; Ratio IC50 (Mus musculus [15]): > 110; Ratio IC50 (Mus musculus [16]): > 110; half-life [17]: 11.3 h; Ratio IC50 (Mus musculus [18]): > 110; bioavailability [19]: 21%
17 | COc1cc(F)c(/C=N/NC(=O)CSc2cc(C)nc3ccccc23)cc1OC | 6.72 | 
18 | COc1cc(/C=N/NC(=O)CSc2ccc(-c3ccccc3)cc2)cc(OC)c1OC | 6.59 | 
19 | COc1ccc(/C=N/NC(=O)COc2cc(C)nc3ccccc23)cc1OC | 5.80 | 
20 | COc1ccc(/C=N/NC(=O)CSc2cc(C)nc3ccccc23)c(Br)c1OC | 5.32 | 
21 | Cc1cc(SCC(=O)N/N=C/c2ccc(OC(F)F)c(OC(F)F)c2)c2ccccc2n1 | 6.51 | 
22 | COc1cc(/C=N/NC(=O)CSc2ccnc3cc(Cl)ccc23)cc(OC)c1OC | 7.55 | 
23 | COc1cc(/C=N/NC(=O)CSc2ccnc3ccccc23)cc(OC)c1OC | 7.62 | 

The next lines start with results.

Row | pIC50 [1] | Compound | also measured
24 | 6.21 | COc1ccc(/C=N/NC(=O)CSc2cc(C)nc3ccccc23)cc1F | 
25 | 6.60 | COc1cc(/C=N/NC(=O)CSc2cc(C)nc3ccccc23)ccc1C(F)(F)F | 
26 | 5.85 | COc1ccc(/C=N/NC(=O)CSc2cc(C)nc3ccccc23)cc1 | 
27 | 5.77 | COc1ccc(/C=N/NC(=O)CSc2cc(C)nc3ccccc23)cc1OC(F)(F)F | 
28 | 8.32 | COc1cc(/C=N/NC(=O)CSc2cc(C)nc3ccccc23)cc(OC)c1Br | 
29 | 7.31 | COc1ccc(/C=N/NC(=O)CSc2cc(C)nc3ccccc23)cc1OC | 
30 | 7.06 | COc1cc(/C=N/NC(=O)CSc2cc(C)nc3ccccc23)ccc1Cl | 
31 | 7.52 | COc1cc(/C=N/NC(=O)CSc2cc(C)nc3ccccc23)cc(Br)c1OC | 
32 | 6.72 | COc1cc(/C=N/NC(=O)CSc2cc(C)nc3ccccc23)ccc1F | 
33 | 7.03 | COc1cc(/C=N/NC(=O)CSc2cc(C)nc3ccccc23)ccc1Br | 
34 | 6.18 | COc1ccc(/C=N/NC(=O)CSc2cc(C)nc3ccccc23)cc1OC(C)C | 
35 | 5.34 | COc1ccc(/C=N/NC(=O)CSc2cc(C)nc3ccccc23)c(Cl)c1OC | 
36 | 6.38 | COc1ccc(/C=N/NC(=O)CSc2cc(C)nc3ccccc23)cc1C(F)(F)F | 
37 | 7.35 | COc1cc(/C=N/NC(=O)CSc2cc(C)nc3ccccc23)cc(Cl)c1OC | 
38 | 5.92 | COc1cccc(/C=N/NC(=O)CSc2cc(C)nc3ccccc23)c1 | 
39 | 6.80 | COc1cc(/C=N/NC(=O)CSc2cc(C)nc3ccccc23)ccc1C#N | 
40 | 7.29 | COc1cc(/C=N/NC(=O)CSc2cc(C)nc3ccccc23)cc(F)c1OC | 
41 | 7.00 | COc1cc(/C=N/NC(=O)CSc2cc(C)nc3ccccc23)ccc1C | 
42 | 6.70 | COc1cc(Cl)c(/C=N/NC(=O)CSc2cc(C)nc3ccccc23)cc1OC | 
43 | 6.59 | CCOc1cc(/C=N/NC(=O)CSc2cc(C)nc3ccccc23)ccc1OC | 
44 | 6.82 | COc1cc(/C=N/NC(=O)CSc2cc(C)nc3ccccc23)cc(OC)c1 | 
45 | 6.66 | COc1ccc(/C=N/NC(=O)CSc2cc(C)nc3ccccc23)cc1Cl | 

Source: ChEMBL document CHEMBL1799961, “N-Acylhydrazones as inhibitors of PDE10A” (Bioorg Med Chem Lett, 2011)
